From ChEMBL document CHEMBL3352113, “Cytoprotective pyridinol antioxidants as potential therapeutic agents for neurodegenerative and mitochondrial diseases” (Bioorg Med Chem, 2014) come the findings set out here.

Data set [1] has as its system Lymphocyte. The data set is described as follows: Inhibition of lipid peroxidation in diethyl maleate-treated human lymphocytes obtained from FRDA patient at 100 to 250 nM after 16 hrs using C11-BODIPY581/591 by FACS analysis. The data set is classed as functional, cell-based. In a few lines: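 FRDA lymphocytes depleted of glutathione with DEM, probed with C11-BODIPY581/591. Green (oxidized) fluorescence read by flow cytometry at 490/510 nm. Median mean fluorescence taken relative to untreated control and converted to % lipid peroxidation scavenging; mean ± SEM, n = 3.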
In general terms: A flow cytometer gives signals particle by particle.

Data set [2] has as its system Lymphocyte. The data set is described as follows: Cytoprotective activity in human lymphocytes obtained from Leigh's syndrome patient assessed as viable cells at 0.1 uM after 16 hrs by trypan blue exclusion assay. The format is functional. The following applies: read-out: Activity. In a few lines: (§1)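 Lymphocytes from FRDA or Leigh's syndrome patients, grown in RPMI-1640 with 15% fetal calf serum and 2 mM glutamine, kept in log phase. Test agents at 0.1, 0.5 and 2.5 µM; diethyl maleate (DEM) added to deplete glutathione and induce oxidative stress. Viability expressed relative to untreated cells (100%). Values are mean ± SD/SEM as tabulated.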

In data set [3] the test system is Lymphocyte. The data set is described as follows: Increase in ATP production in CoQ10-deficient lymphocytes (unknown origin) assessed as cellular ATP level at 25 uM after 48 hrs using luciferin-luciferase reaction by bioluminescence assay relative to control. The data set is classed as functional. An outline of the steps:
(§2)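 CoQ10-deficient lymphocyte line GM17932 grown in glucose-free RPMI 1640 with 25 mM galactose, 2 mM glutamine and 10% dialyzed FBS, forcing oxidative phosphorylation. Incubated with compounds at 5, 10 or 25 µM for 48 h. Total intracellular ATP measured by luciferin–luciferase reaction, expressed as % of untreated control.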

A short description of data set [4]: Drug metabolism in bovine liver microsomes at 25 uM after 30 mins by reverse phase HPLC analysis. The format is ADME, Bos taurus. The following applies: cattle, read-out: Drug metabolism. An outline of the steps: (§3)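 Compounds incubated 30 min with activated bovine liver microsomes. Remaining parent compound quantified by reversed-phase HPLC and expressed as % recovered; mean ± SD.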

Data set [5] concerns Lymphocyte. Nature of the data set: Inhibition of ROS generation in diethyl maleate-treated human lymphocytes obtained from FRDA patient compound pretreated for 16 hrs using DCFH-DA by FACS analysis. The data set is classed as functional, cell-based. In a few lines:
(§4)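 FRDA lymphocytes pretreated with compounds at 100, 250 and 500 nM for 16 h, then given DEM for 80 min to raise ROS. Stained with DCFH-DA for 15 min, then DCF fluorescence read by flow cytometry. Reported as % ROS scavenging; mean ± SEM of three experiments run in duplicate.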

The species named for data set [6] is Bos taurus. The data set is described as follows: Inhibition of bovine heart mitochondrial NADH oxidase complex I/III/IV assessed as remaining activity at 10 uM by spectrophotometry relative to untreated control.
Data set [7] has as its system Lymphocyte. The data set is described as follows: Inhibition of ROS generation in diethyl maleate-treated human lymphocytes obtained from FRDA patient compound pretreated at 100 to 500 nM for 16 hrs using DCFH-DA by FACS analysis. The data set is classed as functional, cell-based. In a few lines: as §4
In data set [8] the test system is Lymphocyte. The data set is described as follows: Cytoprotective activity in human lymphocytes obtained from FRDA patient assessed as viable cells at 0.5 uM after 16 hrs by trypan blue exclusion assay. The data set is classed as functional. The following applies: read-out: Activity. In a few lines: as §1
In data set [9] the test system is Lymphocyte. The data set is described as follows: Inhibition of oxidative stress-induced mitochondrial membrane depolarization in diethyl maleate-treated human lymphocytes obtained from FRDA patient assessed as cells with intact mitochondrial membrane potential pretreated for 16 hrs using TMRM by FACS analysis. The format is functional, cell-based.
The test system of data set [10] is Lymphocyte. The data set is described as follows: Inhibition of oxidative stress-induced mitochondrial membrane depolarization in diethyl maleate-treated human lymphocytes obtained from FRDA patient assessed as cells with intact mitochondrial membrane potential at 250 nM pretreated for 16 hrs using TMRM by FACS analysis (reference value: 95%). The data set is classed as functional. Also on record: scale not given: the % may be the effect or the level left.

For data set [11], the system named is Lymphocyte. Nature of the data set: Increase in ATP production in CoQ10-deficient lymphocytes (unknown origin) assessed as cellular ATP level at 5 uM after 48 hrs using luciferin-luciferase reaction by bioluminescence assay relative to control. The data set is classed as functional. An outline of the steps:
as §2

In data set [12] the test system is Lymphocyte. Nature of the data set: Inhibition of oxidative stress-induced mitochondrial membrane depolarization in diethyl maleate-treated human lymphocytes obtained from FRDA patient assessed as cells with intact mitochondrial membrane potential at 100 nM pretreated for 16 hrs using TMRM by FACS analysis (reference value: 95%). The arrangement: scale not given: the % may be the effect or the level left. The data set is classed as functional.

The species named for data set [13] is Bos taurus. Nature of the data set: Inhibition of bovine heart mitochondrial NADH oxidase complex I/III/IV assessed as remaining activity by spectrophotometry relative to untreated control.
The test system of data set [14] is Lymphocyte. The data set is described as follows: Cytoprotective activity in human lymphocytes obtained from FRDA patient assessed as viable cells at 2.5 uM after 16 hrs by trypan blue exclusion assay. The format is functional. The conditions noted are these: read-out: Activity. In a few lines: as §1
In data set [15] the test system is Lymphocyte. The data set is described as follows: Cytoprotective activity in human lymphocytes obtained from Leigh's syndrome patient assessed as viable cells after 16 hrs by trypan blue exclusion assay. The format is functional, cell-based. In a few lines: as §1
Data set [16] in a line: Metabolic stability in bovine liver microsomes at 25 uM after 30 mins by reverse phase HPLC analysis. The format is ADME, Bos taurus. The following applies: cattle, read-out: Stability. An outline of the steps:
as §3

Data set [17] relates to Lymphocyte. The data set is described as follows: Increase in ATP production in CoQ10-deficient lymphocytes (unknown origin) assessed as cellular ATP level at 10 uM after 48 hrs using luciferin-luciferase reaction by bioluminescence assay relative to control. The data set is classed as functional. In a few lines: as §2
The species entered for data set [18] is Bos taurus. Nature of the data set: Inhibition of bovine heart mitochondrial NADH oxidase complex I/III/IV assessed as remaining activity at 5 uM by spectrophotometry relative to untreated control.
In data set [19] the test system is Lymphocyte. Nature of the data set: Cytoprotective activity in human lymphocytes obtained from FRDA patient assessed as viable cells after 16 hrs by trypan blue exclusion assay. The format is functional, cell-based. An outline of the steps: as §1
Data set [20] deals with Lymphocyte. Nature of the data set: Cytoprotective activity in human lymphocytes obtained from Leigh's syndrome patient assessed as viable cells at 2.5 uM after 16 hrs by trypan blue exclusion assay. The data set is classed as functional. The conditions noted are these: read-out: Activity. An outline of the steps: as §1
For data set [21], the system named is Lymphocyte. Nature of the data set: Inhibition of oxidative stress-induced mitochondrial membrane depolarization in diethyl maleate-treated human lymphocytes obtained from FRDA patient assessed as cells with intact mitochondrial membrane potential at 500 nM pretreated for 16 hrs using TMRM by FACS analysis (reference value: 95%). The data set is classed as functional. The arrangement: scale not given: the % may be the effect or the level left.

Data set [22] relates to Lymphocyte. Nature of the data set: Cytoprotective activity in human lymphocytes obtained from FRDA patient assessed as viable cells at 0.1 uM after 16 hrs by trypan blue exclusion assay. The format is functional. The conditions noted are these: read-out: Activity. An outline of the steps: as §1
For data set [23], the species on record is Bos taurus. The data set is described as follows: Inhibition of bovine heart mitochondrial NADH oxidase complex I/III/IV assessed as remaining activity at 1 uM by spectrophotometry relative to untreated control.
Data set [24] has as its system Lymphocyte. Nature of the data set: Cytoprotective activity in human lymphocytes obtained from Leigh's syndrome patient assessed as viable cells at 0.5 uM after 16 hrs by trypan blue exclusion assay. The format is functional. The conditions noted are these: read-out: Activity. In a few lines:
as §1

Active and inactive are the calls of the source. No cut-off for these calls is given here.

Consider `CCCCCCCCCCCCCCCCc1nc(N(C)C)c(C)c(C)c1O`, for which the inhibition result in [1] and in data set [7] was “Active” throughout. The figures for the viability at 0.1 µM in [2] and in [22] were 29% and 80%, respectively. Further, the Activity was 41% in data set [3]; 92% in data set [6]; 84% in data set [10]; 100% in [11]; 67% in data set [12]; “Dose-dependent effect” in data set [15]. Besides, the Activity in data set [17] is 79%; in data set [18], 95%; in data set [19], “Dose-dependent effect”; in data set [21] it was 92%; in data set [23], 98%. Besides, the metabolised at 0.5 h, 25 µM in data set [4] amounted to 20%. Besides, the inhibition result in [5], in data set [9] and in data set [13] was “Dose-dependent effect” throughout. Further, the results for the viability at 0.5 µM in [8] and in data set [24] were 91% and 78%, respectively. Further, the values for the viability at 2.5 µM in data set [14] and in data set [20] were 92% and 83%, respectively. The remaining at 0.5 h, 25 µM in data set [16] worked out at 70%.
As for `CCCCCCCCCCc1nc(N(C)C)c(C)c(C)c1O`, the inhibition result in data set [1] and in data set [7] was “Active” throughout. Also, the results for the viability at 0.1 µM in data set [2] and in [22] were 6% and 36%, respectively. The Activity is 13% in data set [3]; 13% in data set [6]; 82% in [10]; 89% in [11]; 65% in data set [12]; “Dose-dependent effect” in data set [15]. Besides, the Activity is 52% in data set [17]; 28% in data set [18]; “Dose-dependent effect” in data set [19]; 90% in [21]; 35% in data set [23]. In addition, the metabolised at 0.5 h, 25 µM in data set [4] is 25%. Moreover, the results for the viability at 0.5 µM in data set [8] and in data set [24] were 74% and 77%, respectively. The inhibition result in data set [9] and in data set [13] was “Dose-dependent effect” throughout. Further, the viability at 2.5 µM came out at 87% in data set [14] and 79% in data set [20]. Also, the remaining at 0.5 h, 25 µM in data set [16] amounted to 70%.
As to `CCCCCCCCCCCCCCCCc1c(C)c(N(C)C)nc(C)c1O`, the inhibition entry in data set [1] and in data set [7] was “Active” each time. Further, the viability at 0.1 µM in data set [2] is 11%; in data set [22], 52%. The Activity in [3] is 37%; in data set [6] it was 86%; in data set [10] it was 83%; in [11], 96%; in data set [12], 62%; in data set [15], “Dose-dependent effect”. For the same compound, the Activity in data set [17] was 80%; in data set [18], 93%; in data set [19], “Dose-dependent effect”; in data set [21] it was 91%; in data set [23], 95%. The metabolised at 0.5 h, 25 µM in data set [4] came to 20%. Further, the inhibition entry in data set [5], in [9] and in [13] was “Dose-dependent effect” each time. In addition, the viability at 0.5 µM came to 75% in data set [8] and 56% in data set [24]. Besides, the viability at 2.5 µM in data set [14] stood at 84%; in data set [20] it was 85%. In addition, in [16], the remaining at 0.5 h, 25 µM turned out to be 70%.
